Hep lipid drop: hepatic lipid droplet formation modulation; AML12 mouse hepatocytes, oleate lipid droplets, BODIPY imaging; inhibition, % at 6.5 µM; 0.4% of 240,000 active; AID 1656;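 active = lipid droplet intensity inhibited by at least 50%, with more than 500 cells counted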
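System: AML12 hepatocytes (mouse). Probe or stimulus: oleic acid at 100 µM to induce lipid droplet formation. Times: overnight treatment with compound plus oleate. Detection: Image-based BODIPY and DAPI two-channel analysis. Evaluation: percent inhibition of filter-corrected integrated lipid droplet intensity per well.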
RGS4 pot: potentiators or activators of RGS4; B-score at 10 µM; 0.92% of 310,000 active; HEK293 M3R/inducible RGS4, carbachol calcium flux Fluo4; active compounds read low;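 active = B-score of the integrated calcium signal more than 4 SD below the library mean, with starting fluorescence not abnormally high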;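 also: negative B-score means reduced calcium response which marks RGS4 activation or potentiation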
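Assay system: Inducible-RGS4 HEK293 cells carrying M3 receptor | Schedule: Compound preincubation 20 min at room temperature before agonist | Signal: Kinetic calcium fluorescence imaging with Fluo4-AM dye, 2 µM | Read-out basis: B score from integrated fluorescence ratio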
MrgX1 agonist: agonists of human MrgX1 receptor; Q96LB2; MrgX1-HEK293 cells, Fluo-4 calcium fluorescence, agonist mode; active compounds read high; B-score at 10 µM; 0.44% of 310,000 active;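 active = calcium response B-score plate-corrected fluorescence ratio at least 3 library SD, with starting fluorescence B-score inside 5 SD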
Target sequence (Q96LB2 whole entry, looked up): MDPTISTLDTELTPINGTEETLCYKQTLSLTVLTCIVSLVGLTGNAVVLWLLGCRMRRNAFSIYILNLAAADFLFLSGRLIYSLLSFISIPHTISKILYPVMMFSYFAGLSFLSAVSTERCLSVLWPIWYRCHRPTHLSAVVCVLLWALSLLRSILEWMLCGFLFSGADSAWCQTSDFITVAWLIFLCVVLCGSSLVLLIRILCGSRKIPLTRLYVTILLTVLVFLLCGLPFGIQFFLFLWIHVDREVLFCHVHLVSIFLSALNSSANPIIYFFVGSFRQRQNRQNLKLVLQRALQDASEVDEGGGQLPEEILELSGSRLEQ
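Material – MrgX1-expressing HEK293 cells · Input – 15,000 cells seeded per well · Dosing – compound as first of three additions · Times – overnight seeding, then 1 h dark dye loading · Measured by – kinetic Fluo-4 NW fluorescence of intracellular calcium · Read-out – B-scored fluorescence response ratio · Benchmarks – positive and negative control wells on each plate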
MrgX1 antagonist: blocks BAM8-22 activation of human MrgX1 receptor. MRGX1-HEK293 calcium flux, Fluo-4, BAM8-22 antagonism; active compounds read low. Q96LB2. 1.3% of 310,000 active. B-score at 10 µM;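 active = calcium-response B-score plate-corrected more than 3 library SD below zero, starting fluorescence within 5 deviations, no agonist response on first addition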;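 also: peak minus trough fluorescence over baseline after final BAM8-22 challenge near maximal dose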
MrgX1 allo act: human MrgX1 positive allosteric modulation, primary screen | B-score at 10 µM | MrgX1-HEK293, Fluo-4 calcium flux, FDSS; active compounds read high | AID 588675 | Q96LB2 | 0.63% of 310,000 active;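 active = plate-corrected calcium response at least 3 library SD above typical, normal starting fluorescence, not activating the receptor alone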;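 also: compound read alongside a low EC10 to EC30 dose of BAM8-22 agonist; peak minus trough fluorescence over baseline measured at the second addition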
RGS4 inh: inhibitors of human RGS4. HEK293 M3R/RGS4 inducible, Fluo-4 calcium flux; active compounds read high; triggered by carbachol at its EC20. B-score at 10 µM. 0.45% of 310,000 active. P49798;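 active = B-score, a plate-corrected calcium signal, over three deviations above library mean, with baseline fluorescence within five deviations of library mean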;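 also: RGS4 expression induced by doxycycline in cells with stable M3 receptor; B-score is computed from the integrated fluorescence ratio over baseline after carbachol; higher B-score means a larger calcium signal and so more RGS4 inhibition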
Target sequence (P49798 whole entry, looked up): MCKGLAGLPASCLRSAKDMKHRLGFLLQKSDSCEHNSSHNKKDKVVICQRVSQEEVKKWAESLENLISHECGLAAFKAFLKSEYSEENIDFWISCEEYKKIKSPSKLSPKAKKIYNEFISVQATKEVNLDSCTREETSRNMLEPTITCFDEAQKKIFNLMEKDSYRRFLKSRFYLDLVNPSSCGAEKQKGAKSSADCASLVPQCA
RGS4 block valid: validation of RGS4 inhibitors; AID 492999; HEK293 M3R/RGS4, carbachol calcium Fluo-4 fluorescence; carbachol added at its EC20; 0 = buffer wells, 100 = carbachol control; calcium response, % at 10 µM; 65% of 1,700 active; shares compounds with RGS4 inh;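 active = duplicate-averaged calcium response above the buffer-only control mean plus 5 SD of those controls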;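 also: integrated fluorescence ratio F max minus min over baseline F0; higher response in RGS4-induced cells means RGS4 inhibition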
M3R Ca ctr: non-induced cell nonspecific activity of RGS4 inhibitors; activity (percent), % at 10 µM; HEK293 M3R non-induced, carbachol calcium Fluo-4; submaximal (EC20) carbachol stimulus; buffer wells 0%, carbachol control wells 100%; 20% of 1,900 active; shares compounds with RGS4 inh; call rule not given here;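 also: RGS4 induction absent so cells express M3R without RGS4; higher means more calcium signal and flags a non-specific hit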
M3R basal Ca ctr: second RGS4 inhibitor counter-screen in uninduced cells lacking carbachol; calcium response (agonist-mode artifact), % at 10 µM; shares compounds with RGS4 inh; AID 493001; HEK293 M3R/RGS4 non-induced, Fluo-4 calcium, no carbachol; normalised: buffer wells 0%, carbachol wells 100%; 22% of 1,900 active;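 active = duplicate-averaged calcium rise in uninduced cells above buffer wells' mean plus 5 SD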
Hits are given with their value; – = inactive; · = not tested or not shown. An excerpt weighted towards active compounds, which were near 3.8% of everything screened.

SMILES	Hep lipid drop	RGS4 pot	MrgX1 agonist	MrgX1 antagonist	MrgX1 allo act	RGS4 inh	RGS4 block valid	M3R Ca ctr	M3R basal Ca ctr
O=C1C=C(NC2=CC3OC(c4ccccc4)OCC3OC2=O)CCC1 (stereo not drawn)	–	–	–	–	–	7.7	36%	–	–
Cc1ccccc1-c1nc(C#N)c(N2CCCCC2)o1	·	–	–	–	–	–	·	·	·
Cc1ccc(-c2nc3c(c(=O)[nH]c(=O)n3Cc3ccccc3)n2Cc2ccccc2)o1	–	–	·	·	·	8.2	24%	–	7.0%
O=C(/C=C/c1cccnc1)c1ccc([N+](=O)[O-])cc1	–	–	–	–	–	6.05	43.0%	54.5%	–
Cc1ccc(NC(=O)c2nc[nH]c2C(=O)N[C@@H](C)c2ccccc2)cc1	–	–	–	–	–	5.65	29.0%	–	–
Brc1ccc(-c2cn3nc4c(nc3n2)CCCC4)cc1	–	–	–	–	–	–	·	·	·
Cc1ccc(O)c(-c2cc(-c3ccccc3[N+](=O)[O-])[nH]n2)c1	–	–	–	–	–	8.6	12%	–	18%
Clc1cccc(Cl)c1-c1noc(CN2CCOCC2)n1	–	–	–	–	–	–	·	·	·
CCCNC(=O)c1ccccc1NC(=O)c1ccccc1N(C)S(=O)(=O)c1ccc(C)cc1	–	–	·	·	·	–	·	·	·
c1ccc2sc(NC3=NCN(CC4CCCO4)CN3)nc2c1 (stereo not drawn)	–	–	–	–	–	–	·	·	·
COc1ccc(NC(=O)c2c(NC(=O)CCC(=O)O)sc3c2CCCCC3)cc1	–	–	–	–	–	–	–	–	–
O=C(/C=C/c1cccnc1)c1cccc(O)c1	–	–	–	–	–	12.1	37.0%	–	–
CCCOc1ccc(N2C(=O)CC(S/C(N)=N/N=C(\C)c3cccs3)C2=O)cc1 (stereo not drawn)	·	–	–	–	–	–	·	–	–
CN(CCCNC(=O)Cn1c(=O)c2cccn2c2ccccc21)Cc1ccccc1	–	–	–	–	–	23	–	–	–
O=C(Nc1ccccn1)c1ccc2nc(-c3ccccc3)c(-c3ccccc3)nc2c1	–	–	–	–	–	–	·	·	·
CCCn1c(N)c(N(CCOC)C(=O)c2cc(S(=O)(=O)N3CCCCCC3)ccc2OC)c(=O)[nH]c1=O	–	–	–	–	–	–	·	·	·
CCOC(=O)c1nn(-c2ccc(Cl)cc2)c(=O)c(C#N)c1C	–	–	–	–	–	–	·	·	·
Clc1ccccc1N1CCN(Cc2c[nH]c3ccccc23)CC1	·	–	–	–	–	–	·	·	·
O=C(/C=C/c1cccnc1)c1ccccc1O	–	–	–	–	–	8.84	37.0%	63.0%	8.5%
Cc1cc(S(=O)(=O)Nc2ccc(C(=O)NCc3cccnc3)cc2)ccc1F	·	–	–	–	–	–	·	·	·
CCCCN(CCCC)c1nc(OC)nc(-n2nnc(C(C)=O)c2C)n1	·	–	–	–	–	–	·	·	·
NS(=O)(=O)c1ccc(N/C=C\C(=O)c2cccc3ccccc23)cc1	–	–	–	–	–	–	·	·	·
COC(=O)c1ccc(Cn2cc(/C=C\[N+](=O)[O-])c3ccccc32)o1	–	–	–	–	–	5.4	67%	48%	40%
CCOc1ccc2[nH]c(SCC(=O)OC)c([N+](=O)[O-])c2c1	–	–	–	-4.77	–	7.64	18.5%	–	49.0%
CCOCCn1c(CC)nc2ccccc21	–	–	–	–	–	–	·	·	·
SMILES	Hep lipid drop	RGS4 pot	MrgX1 agonist	MrgX1 antagonist	MrgX1 allo act	RGS4 inh	RGS4 block valid	M3R Ca ctr	M3R basal Ca ctr
CC(=O)Nc1nc(-c2ccc3ccccc3c2)cs1	–	–	–	–	–	5.1	–	–	–
COc1ccc(NC(=O)/C(Cl)=C(/Cl)S(=O)(=O)Cc2ccc(C)cc2)cn1	–	–	·	·	·	12	24.0%	–	7.5%
Cc1cc(C)n(CC(O)Cn2c3ccc(Br)cc3c3cc(Br)ccc32)c(=O)n1 (stereo not drawn)	–	–	–	–	–	7.79	27.0%	–	–
Cc1csc(NC(=O)CSCC(=O)O)c1-c1nc2ccccc2s1	–	–	–	–	–	11	34%	50%	–
CCOC(=O)C1=C(N)OC(CCl)=C(C#N)C1c1ccsc1 (stereo not drawn)	–	–	–	–	–	–	·	·	·
COc1ccc(-c2[nH]ncc2CN2CCN(c3ccc(F)cc3)CC2)cc1	–	–	–	–	–	–	·	·	·
Cc1noc(/C=C/c2cccnc2)c1[N+](=O)[O-]	–	–	–	–	–	5.7	18.5%	–	–
CN(C)C(=O)COc1ccc(C(=O)/C=C/c2cccnc2)cc1	·	–	–	–	6.85	5.59	17.0%	–	–
CCSc1nnc(NC(=O)c2cc(OC)c(OC)c(OC)c2)s1	–	–	–	–	–	–	·	·	·
CCOC(=O)c1ccccc1NC(=O)c1ccc(N(C)S(C)(=O)=O)cc1	–	–	–	–	–	–	·	·	·
Cc1cc(OCCN2CC(C)OC(C)C2)ccc1[N+](=O)[O-] (stereo not drawn)	·	–	–	–	–	–	·	·	·
O=[N+]([O-])/C=C/c1cn(Cc2ccc(Cl)cc2)c2ccccc12	–	–	–	–	–	8.6	24%	–	76%
COc1ccccc1CNC(=O)[C@H](NC(=O)C1CCN(C(=O)[C@@H](N)CCSC)CC1)C(C)C	·	–	–	–	–	–	·	·	·
O=C(NN=C1CCCCCCCCCCC1)c1cccc(S(=O)(=O)N2CCOCC2)c1	–	–	–	–	–	–	·	·	·
C/C(=N\N=C(/N)SC1CC(=O)N(c2cccc(Cl)c2)C1=O)c1cccs1 (stereo not drawn)	·	–	–	–	–	–	·	–	–
Cc1ccc(Nc2nc(N)nc(CN3CCN(Cc4ccc5c(c4)OCO5)CC3)n2)cc1	–	–	–	–	–	–	–	–	–
N#C/C(=C\c1ccc([N+](=O)[O-])o1)C(=O)Nc1ccc(F)cc1	–	–	–	–	–	7	20%	–	–
COc1cc(C=C2C(=O)c3ccccc3C2=O)cc(OC)c1OC	–	–	–	–	–	–	·	·	·

Screens (PubChem BioAssay)
